Assay results: ChEMBL document CHEMBL1140167, “Meroditerpenoids from the brown alga Sargassum siliquastrum” (J Nat Prod, 2008)
In brackets after ≈: the same amount, converted by molar mass.

Experiments:
[1] = test system: Radical scavenging activity; test: Antioxidant activity assessed as DPPH radical scavenging activity; format: functional
Summary of the method: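 DPPH radical-scavenging test; activity expressed as RC50, reported in µg/mL.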

[2] = Inhibition of Staphylococcus aureus sortase A
[3] = target: Isocitrate lyase (Candida albicans, UniProt Q9P8Q7); test: Inhibition of Candida albicans isocitrate lyase
Chain of Isocitrate lyase (Q9P8Q7 whole entry): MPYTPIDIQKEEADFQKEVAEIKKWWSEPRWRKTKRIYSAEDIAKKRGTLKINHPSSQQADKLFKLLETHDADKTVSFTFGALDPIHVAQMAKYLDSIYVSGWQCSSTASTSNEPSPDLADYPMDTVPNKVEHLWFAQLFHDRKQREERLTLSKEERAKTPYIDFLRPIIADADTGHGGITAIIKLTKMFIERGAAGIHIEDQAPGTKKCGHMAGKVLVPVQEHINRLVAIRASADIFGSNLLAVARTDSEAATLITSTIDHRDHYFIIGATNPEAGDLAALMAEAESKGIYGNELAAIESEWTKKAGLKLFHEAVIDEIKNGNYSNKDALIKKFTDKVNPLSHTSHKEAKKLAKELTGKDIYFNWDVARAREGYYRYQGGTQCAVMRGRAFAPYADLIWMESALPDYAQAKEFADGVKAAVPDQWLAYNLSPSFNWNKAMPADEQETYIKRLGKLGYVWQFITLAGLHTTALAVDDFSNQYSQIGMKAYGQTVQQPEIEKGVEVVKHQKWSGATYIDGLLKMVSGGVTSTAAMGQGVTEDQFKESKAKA

| SMILES | IC50 [2] | IC50 [3] | RC50 [1] |
| --- | --- | --- | --- |
| C=CC(C)(CC/C=C(\C)CC/C=C(\C)[C@@H](O)[C@@H](O)C=C(C)C)Oc1ccc(O)cc1CC(=O)OC (some centres not stated) [NAHOCOL D1] | > 200 µg/mL | – | 18.5 µg/mL |
| COC(=O)Cc1cc(O)cc(C/C=C(\C)CC/C=C(\C)CCCC(C)C(=O)[C@@H](O)C=C(C)C)c1O (some centres not stated) | 23 µg/mL (≈ 47.3 µM) | – | 0.3 µg/mL |
| C=CC(C)(CC/C=C(\C)CC/C=C(\C)[C@H](O)C(=O)C=C(C)C)Oc1ccc(O)cc1CC(=O)OC (some centres not stated) | > 200 µg/mL | 103 µM | 14.7 µg/mL |
| C=CC(C)(CC/C=C(\C)CC/C=C(\C)C(=O)[C@@H](O)C=C(C)C)Oc1ccc(O)cc1CC(=O)OC (some centres not stated) | > 200 µg/mL | 103 µM | 12.6 µg/mL |
| C=CC(C)(CC/C=C(\C)CC/C=C(\C)[C@@H](O)[C@H](O)C=C(C)C)Oc1ccc(O)cc1CC(=O)OC (some centres not stated) [NAHOCOL D2] | > 200 µg/mL | – | 12.4 µg/mL |
| COC(=O)Cc1cc(O)cc(C/C=C(/C)CCC(=O)C(C)CC/C=C(\C)C[C@H](O)C=C(C)C)c1O (some centres not stated) | 23 µg/mL (≈ 47.3 µM) | – | 0.1 µg/mL |
| C=CC(C)(CC/C=C(\C)CCCC(C)C(=O)[C@@H](O)C=C(C)C)Oc1ccc(O)cc1CC(=O)OC (some centres not stated) [NAHOCOL A] | > 200 µg/mL | – | 11.3 µg/mL |
| C=CC(C)(CC/C=C(\C)CCCC(C)C(=O)[C@H](O)C=C(C)C)Oc1ccc(O)cc1CC(=O)OC (some centres not stated) [NAHOCOL A1] | > 200 µg/mL | – | 12.7 µg/mL |

Second part, led by results:

| IC50 [2] | IC50 [3] | SMILES | RC50 [1] |
| --- | --- | --- | --- |
| > 200 µg/mL | 112 µM | CC(C)=CC(O)C(=O)/C(C)=C/CC/C(C)=C/CCC(C)(O)CCc1cc(O)cc(C)c1O (configuration not stated) | 0.24 µg/mL |
| 23 µg/mL (≈ 47.5 µM) | – | COC(=O)Cc1cc(O)cc(C/C=C(/C)CC/C=C(\C)CC/C=C(\C)C(=O)[C@@H](O)C=C(C)C)c1O | 0.33 µg/mL |
| 23 µg/mL (≈ 47.3 µM) | – | COC(=O)Cc1cc(O)cc(C/C=C(\C)CC/C=C(\C)CC/C=C(\C)[C@@H](O)[C@@H](O)C=C(C)C)c1O [ISONAHOCOL D2] | 0.12 µg/mL |
| 23 µg/mL (≈ 47.3 µM) | – | COC(=O)CC1(C/C=C(\C)CC/C=C(\C)CC/C=C(\C)[C@@H](O)[C@@H](O)C=C(C)C)CC(=O)C=CC1=O (some centres not stated) | > 300 µg/mL |
| > 200 µg/mL | – | C=CC(C)(CC/C=C(\C)CCCC(C)C(O)C(=O)C=C(C)C)Oc1ccc(O)cc1CC(=O)OC (configuration not stated) | 9.12 µg/mL |
| 23 µg/mL (≈ 47.5 µM) | – | COC(=O)Cc1cc(O)cc(C/C=C(\C)CC/C=C(\C)CC/C=C(\C)C(=O)[C@@H](O)C=C(C)C)c1O | 0.31 µg/mL |
| > 200 µg/mL | 107 µM | C=CC(C)(CC/C=C(\C)C[C@@H]1C=C(C)C(=O)[C@H]1C=C(C)C)Oc1ccc(O)cc1CC(=O)OC (some centres not stated) | 11.7 µg/mL |
| > 200 µg/mL | 117 µM | CC(C)=CCC/C(=C/CC/C(C)=C/CC/C(C)=C/Cc1cc(O)cc(C)c1O)C(=O)O [SARGAHYDROQUINOIC ACID] | 0.17 µg/mL |
| > 200 µg/mL | 103 µM | C=CC(C)(CC/C=C(\C)CC/C=C(/C)[C@H](O)C(=O)C=C(C)C)Oc1ccc(O)cc1CC(=O)OC (some centres not stated) | 23.2 µg/mL |
| 23 µg/mL (≈ 47.3 µM) | – | COC(=O)Cc1cc(O)cc(C/C=C(/C)CC/C=C(\C)CC/C=C(\C)[C@@H](O)[C@@H](O)C=C(C)C)c1O [ISONAHOCOL D1] | 0.13 µg/mL |
| > 200 µg/mL | – | C=CC(C)(CC/C=C(\C)CCCC(C)[C@@H](O)C(=O)C=C(C)C)Oc1ccc(O)cc1CC(=O)OC (some centres not stated) | 17.2 µg/mL |
| > 200 µg/mL | 106 µM | C=CC(C)(CC/C=C(\C)CCCC(C)C(O)/C=C/C(=C)C)Oc1ccc(O)cc1CC(=O)OC (configuration not stated) | 12.4 µg/mL |
